Data reported in ChEMBL document CHEMBL3244045, “2-cyano-1,3-dicarbonyl compounds with antiallergic activity” (1977).

Tests used:
Format in all cases: functional
Rattus norvegicus [1] = assay: Antiallergic activity in sc dosed Wistar rat assessed as inhibition of ovalbumin-mediated passive cutaneous anaphylaxis by measuring wheal formation at Tmax
How it was run: (§1)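 Rat PCA: serum with heat-labile homocytotropic antibody raised in rats to crystallized ovalbumin, Bordetella pertussis vaccine adjuvant; PCA per Ovary–Bier method as modified by Goose and Blair. Test agents as sodium salts, dissolved in pH 7.2 buffer or suspended in 1% methylcellulose by solubility. ED50 from inhibition/log dose line, 95% confidence limits, slope and animal numbers given.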

Rattus norvegicus [2] = assay: Antiallergic activity in sc dosed Wistar rat assessed as time between compound administration and ovalbumin challenge to give maximum activity by passive cutaneous anaphylaxis assay
Rattus norvegicus [3] = assay: Antiallergic activity in po dosed Wistar rat assessed as inhibition of ovalbumin-mediated passive cutaneous anaphylaxis by measuring wheal formation administered 15 to 20 mins prior to ovalbumin challenge; how it was run: as §1

SMILES	ED50 (Rattus norvegicus [1]) [µmol/kg]	Time (Rattus norvegicus [2]) [min]	ED50 (Rattus norvegicus [3]) [µmol/kg]
N#Cc1c([O-])c2cc3c(cc2oc1=O)CCCC3.[Na+]	16.4	10	–
N#C[C-]1C(=O)c2ccc(Cl)cc2C1=O.[Na+] (stereo not given)	59.7	10	–
CCc1cc2c([O-])c(C#N)c(=O)oc2cc1C.[Na+]	10.1	10	–
N#Cc1c([O-])c2ccccc2oc1=O.[Na+]	39.1	10	–
CCc1cc2oc(=O)c(C#N)c([O-])c2cc1CC.[Na+]	7.6	10	60
Cc1ccc2c([O-])c(C#N)c(=O)oc2c1.[Na+]	52.4	10	–
N#C[C-]1C(=O)c2cc3ccccc3cc2C1=O.[Na+]	13.8	10	–
CCOc1ccc2c([O-])c(C#N)c(=O)oc2c1.[Na+]	15.1	10	–
O=C([O-])c1cc(=O)c2c(OCC(O)COc3cccc4oc(C(=O)[O-])cc(=O)c34)cccc2o1.[Na+].[Na+] [CROMOLYN SODIUM]	13.1	10	–
N#C[C-]1C(=O)c2cccnc2C1=O.[Na+] (stereo not given)	90.6	10	–
CCc1cc2c(cc1CC)C(=O)[C-](C#N)C2=O.[Na+]	10.9	20	60
Cc1cccc2c([O-])c(C#N)c(=O)oc12.[Na+]	32.8	10	–
N#C[C-]1C(=O)c2ccncc2C1=O.[Na+] (stereo not given)	120	10	–
Cc1ccc2c(c1)C(=O)[C-](C#N)C2=O.[Na+] (stereo not given)	44.1	10	–
Cc1ccc2oc(=O)c(C#N)c([O-])c2c1.[Na+]	497	10	–
COc1cccc2c1C(=O)[C-](C#N)C2=O.[Na+] (stereo not given)	90.2	10	–
Cc1ccc2c([O-])c(C#N)c(=O)oc2c1C.[Na+]	26.2	10	–
CCc1ccc2c([O-])c(C#N)c(=O)oc2c1.[Na+]	23.8	10	–
Cc1cccc2c1C(=O)[C-](C#N)C2=O.[Na+] (stereo not given)	74	10	–
N#Cc1c([O-])c2cc3ccccc3cc2oc1=O.[Na+]	211	10	–
COc1ccc2oc(=O)c(C#N)c([O-])c2c1.[Na+]	28.2	10	–
Cc1cc2c(cc1C)C(=O)[C-](C#N)C2=O.[Na+]	16.3	10	–
Cc1cc2oc(=O)c(C#N)c([O-])c2cc1C.[Na+]	15.2	10	–
N#C[C-]1C(=O)c2ccccc2C1=O.[Na+]	85.3	10	–
